This is an account of results in ChEMBL document CHEMBL3734668, “Evaluation of small molecule SecA inhibitors against methicillin-resistant Staphylococcus aureus” (Bioorg Med Chem, 2015).

What is called MIC is the lowest concentration that inhibits growth of the organism. Read a low MIC as a more susceptible organism. For orientation: IC50 means the concentration needed to halve the response being measured.

Assay [1] concerns the target T1, Protein translocase subunit SecA 1 (Staphylococcus aureus (strain NCTC 8325)) (UniProt O06446).
T1 sequence (whole entry): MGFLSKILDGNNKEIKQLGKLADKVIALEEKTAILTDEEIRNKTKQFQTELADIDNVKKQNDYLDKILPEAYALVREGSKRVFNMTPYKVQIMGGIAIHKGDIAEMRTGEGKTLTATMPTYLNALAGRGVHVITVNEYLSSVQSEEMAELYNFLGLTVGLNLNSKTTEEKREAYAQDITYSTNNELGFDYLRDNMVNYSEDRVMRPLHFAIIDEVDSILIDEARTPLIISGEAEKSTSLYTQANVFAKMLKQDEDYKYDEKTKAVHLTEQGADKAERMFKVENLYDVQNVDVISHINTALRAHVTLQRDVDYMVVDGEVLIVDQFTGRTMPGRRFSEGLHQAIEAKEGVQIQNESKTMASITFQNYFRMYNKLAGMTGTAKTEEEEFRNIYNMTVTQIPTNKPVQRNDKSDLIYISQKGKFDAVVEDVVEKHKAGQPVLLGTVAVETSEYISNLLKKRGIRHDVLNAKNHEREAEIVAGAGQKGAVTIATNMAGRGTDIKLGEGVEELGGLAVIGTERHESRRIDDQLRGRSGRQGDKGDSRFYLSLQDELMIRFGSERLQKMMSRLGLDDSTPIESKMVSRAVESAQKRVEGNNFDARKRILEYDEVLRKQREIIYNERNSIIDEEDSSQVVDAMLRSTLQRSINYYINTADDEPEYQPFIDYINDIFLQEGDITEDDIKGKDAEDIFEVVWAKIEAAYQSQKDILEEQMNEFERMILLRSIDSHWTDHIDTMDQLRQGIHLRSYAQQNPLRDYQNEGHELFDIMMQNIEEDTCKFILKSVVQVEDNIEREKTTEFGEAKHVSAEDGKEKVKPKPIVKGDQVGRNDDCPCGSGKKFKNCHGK
As to the kind of experiment: Inhibition of Staphylococcus aureus SecA1 assessed as reduction in secretion of enterotoxin B at 10 uM by Western blot analysis. In outline:
(§1)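 S. aureus Mu50 grown in LB at 37 °C; inhibitor added at mid-log phase and cultures sampled at several time points. Supernatants separated by centrifugation, filtered 0.45 μm, and probed by Western blot with antibodies to α-hemolysin, TSST-1 or enterotoxin B.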

Assay [2] concerns Staphylococcus aureus. As to the kind of experiment: Potency index, ratio of MIC for kanamycin to MIC for test compound against Methicillin resistant Staphylococcus aureus. The class given is functional.
In assay [3] the test system is Staphylococcus aureus. As to the kind of experiment: Bactericidal activity against Methicillin resistant Staphylococcus aureus Mu50 assessed as CFU reduction for 1 hr. The class given is functional, organism-based. In outline:
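Log-phase Mu50 cultures (OD600 ≈ 0.5) mixed with a range of inhibitor concentrations, shaken 1,000 rpm at 37 °C for 1 hr under normal room light. Cultures then serially diluted in LB, plated on LB agar and incubated overnight at 37 °C. Activity expressed as reduction in CFU relative to untreated control containing matching DMSO.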

Assay [4] has as its system Staphylococcus aureus. As to the kind of experiment: Bacteriostatic activity against MepA deficient Staphylococcus aureus K2908. The class given is functional. In outline:
(§2)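 Broth microdilution MIC per CLSI guidance in LB, 37 °C, shaking 250 rpm, 24 hr; run in triplicate in three separate experiments. MIC taken as lowest inhibitor concentration with no growth. Compounds from DMSO stocks; untreated controls carry equal DMSO.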

Assay [5] deals with Staphylococcus aureus. As to the kind of experiment: Reduction in extracellular protein in Staphylococcus aureus Mu50 supernatant at 10 uM measured within 15 hrs. The class given is functional, organism-based. In outline:
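Mu50 grown in LB at 37 °C; inhibitor added at mid-log phase (OD600 ≈ 2.6). Culture sampled at various times, supernatant separated by centrifugation and passed through 0.45 μm filter. Secreted α-hemolysin, TSST-1 and enterotoxin B detected by Western blot with specific antibodies.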

Assay [6] concerns the target T1, Protein translocase subunit SecA 1 (Staphylococcus aureus (strain NCTC 8325)). As to the kind of experiment: Inhibition of Staphylococcus aureus SecA1 assessed as reduction in secretion of alpha-hemolysin at 10 uM by Western blot analysis. In outline: as §1
The test system of assay [7] is Staphylococcus aureus. As to the kind of experiment: Bactericidal activity against Methicillin sensitive Staphylococcus aureus ATCC 6538 assessed as CFU reduction at 30 uM for 1 hr. The class given is functional. In outline:
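Log-phase LB cultures (OD600 ≈ 0.5) mixed with a range of inhibitor concentrations, shaken at 1,000 rpm, 37 °C, 1 hr, under normal room light. Cultures serially diluted in LB, plated on LB agar, incubated overnight at 37 °C. CFU counted; bactericidal effect taken as CFU reduction versus untreated control.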

For assay [8], the system named is Staphylococcus aureus. As to the kind of experiment: Bacteriostatic activity against Staphylococcus aureus Mu3 after 24 hrs. The conditions noted are these: Mu3, 24 h. The class given is functional. In outline: as §2
In assay [9] the test system is Staphylococcus aureus. As to the kind of experiment: Bacteriostatic activity against Staphylococcus aureus Newman after 24 hrs. The class given is functional. In outline:
as §2

Assay [10] concerns the target T1, Protein translocase subunit SecA 1 (Staphylococcus aureus (strain NCTC 8325)). As to the kind of experiment: Non-competitive inhibition of Staphylococcus aureus ATCC 35556 SecA1 liposomal ATPase activity in Xenopus laevis oocytes incubated for 3 hrs measured by Lineweaver-Burk plot analysis. The class given is cell-based. In outline:
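SaSecA1-liposome plus proOmpA co-injected into Xenopus oocytes at varying ATP and inhibitor concentrations, incubated 3 hr at 23 °C, ion current recorded 1 min; n = 9-10. Inhibition mode assessed across ATP levels.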

Assay [11] concerns Staphylococcus aureus. As to the kind of experiment: Bacteriostatic activity against Staphylococcus aureus K2068 overexpressing MepA. The class given is functional. In outline:
as §2

Assay [12] addresses T2, Protein translocase subunit SecA 2 (Staphylococcus aureus (strain NCTC 8325), UniProt Q2FUW6).
T2 sequence (Q2FUW6 whole entry): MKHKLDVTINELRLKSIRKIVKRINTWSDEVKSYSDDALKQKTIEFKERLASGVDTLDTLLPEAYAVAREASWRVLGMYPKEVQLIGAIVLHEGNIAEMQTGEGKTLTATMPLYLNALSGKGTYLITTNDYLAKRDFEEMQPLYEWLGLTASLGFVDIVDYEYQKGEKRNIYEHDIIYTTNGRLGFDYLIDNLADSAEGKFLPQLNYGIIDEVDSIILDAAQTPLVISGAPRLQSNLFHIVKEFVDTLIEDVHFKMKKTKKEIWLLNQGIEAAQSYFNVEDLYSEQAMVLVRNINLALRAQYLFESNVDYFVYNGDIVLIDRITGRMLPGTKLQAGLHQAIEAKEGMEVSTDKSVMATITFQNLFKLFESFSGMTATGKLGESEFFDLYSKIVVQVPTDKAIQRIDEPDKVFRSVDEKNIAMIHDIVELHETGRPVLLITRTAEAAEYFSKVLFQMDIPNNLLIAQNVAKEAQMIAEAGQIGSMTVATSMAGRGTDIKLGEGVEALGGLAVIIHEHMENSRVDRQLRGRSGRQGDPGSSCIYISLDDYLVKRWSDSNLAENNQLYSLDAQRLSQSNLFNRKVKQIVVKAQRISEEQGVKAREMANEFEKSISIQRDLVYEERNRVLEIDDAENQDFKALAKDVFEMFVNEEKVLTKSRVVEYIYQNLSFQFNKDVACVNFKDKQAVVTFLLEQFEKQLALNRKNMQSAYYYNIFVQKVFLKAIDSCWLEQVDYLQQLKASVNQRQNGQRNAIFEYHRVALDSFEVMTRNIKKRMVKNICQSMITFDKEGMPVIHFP
As to the kind of experiment: Inhibition of Staphylococcus aureus ATCC 35556 SecA2 expressed in Escherichia coli BL21-gammaDE3 assessed as reduction in intrinsic ATPase activity incubated for 3 hrs measured by malachite green colorimetric method.

The test system of assay [13] is Staphylococcus aureus. As to the kind of experiment: Potency index, ratio of MIC for tetracycline to MIC for test compound against Methicillin resistant Staphylococcus aureus. The class given is functional.
Assay [14] deals with Staphylococcus aureus. As to the kind of experiment: Bacteriostatic activity against NorA deficient Staphylococcus aureus K1758. The class given is functional. In outline:
as §2

Values after ≈ are worked out from the molar mass of the structure shown. Active and inactive are the calls of the source. The rule behind the calls is not given here.

Consider `CCCCCCC1c2ccc(O)cc2Oc2cc(O)ccc21`, for which the inhibition entry in [1], in assay [6] and in [10] was “Active” throughout. The results for the Ratio with Staphylococcus aureus [2] and with Staphylococcus aureus [13] were 250 and 7, respectively. Besides, the figures for the Activity entry with Staphylococcus aureus [3] and in the assay on Staphylococcus aureus [7] were “Dose-dependent effect” and 2 log10CFU/ml, respectively. For the same compound, the minimal inhibitory concentration (MIC) against Staphylococcus aureus [4], in the assay with Staphylococcus aureus [8], with Staphylococcus aureus [9], in the assay with Staphylococcus aureus [11] and in the assay with Staphylococcus aureus [14] was 4 µg/mL (≈ 13.4 µM) each time. In addition, the result with Staphylococcus aureus [5] was Active. For the same compound, in [12], the IC50 was 15 µM.
